TCR CD3 inh: human TCR-CD3 binding inhibition. TAMRA-labeled TCR probe fluorescence, biochemical. inhibition, % at 9.4 µM. actives 0.37% (n = 360,000). AID 651800; in the data active = inhibition above about 19%;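 also: recombinant mutant TCR 2C K166C tagged with TAMRA read by polarization; 0% = receptor in buffer alone and 100% = receptor with positive control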
ABHD4 inh: inhibits mouse alpha/beta hydrolase domain 4. inhibition, % at 8.92 µM. actives 0.54% (n = 370,000). purified mABHD4, FP-Rh probe fluorescence polarization. Q8VD66. AID 720543;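 active = inhibition exceeding the mean over every tested compound plus 3 SD, cut at about 30% in these data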;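 also: 0% = plate median of compound wells and 100% = S159A mutant with DMSO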
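Doses – 8.92 µM, single dose · Material – wild-type mouse ABHD4 protein · Replication – single well per compound (singlicate) · Measure – percent inhibition of probe binding, normalized to plate controls · Schedule – 45 min compound pre-incubation plus 60 min probe step, 25 °C · Detection – fluorescence polarization with parallel and perpendicular emission, 525/598 nm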
rCAG RNA binder: molecules binding r(CAG) RNA repeats | r(CAG) RNA repeat, TO-PRO-1 dye displacement fluorescence | inhibition, % at 3 µM | actives 1.3% (n = 370,000) | AID 651821;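 active = inhibition above the plate cutoff, the mean of all test compounds on that plate plus 3 SD, cut at about 35% in these data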;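 also: 0% = DMSO alone and 100% = 100 µM mitoxantrone as full dye displacement; higher means more dye released from RNA so lower well fluorescence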
HTRA1 inh: blocks human HTRA1 serine peptidase. inhibition, % at 5.96 µM. Q92743. AID 504803. actives 0.5% (n = 340,000). recombinant HTRA1, FP-rhodamine activity-based probe, fluorescence polarization; in the data active = inhibition above about 36%;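 also: 0% = enzyme with DMSO and 100% = wells lacking enzyme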
SIAE inh: blocks human sialic acid acetylesterase; Q9HAT2; SIAE FP-Rh probe binding, fluorescence polarization; inhibition, % at 9.66 µM; actives 0.69% (n = 370,000); AID 1053197;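 active = inhibition above a cutoff: mean of compounds within the control limits plus 3 SD of those, cut at about 17% in these data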;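 also: 0% = plate median of compound wells and 100% = probe without SIAE protein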
Target sequence (Q9HAT2 whole entry, looked up): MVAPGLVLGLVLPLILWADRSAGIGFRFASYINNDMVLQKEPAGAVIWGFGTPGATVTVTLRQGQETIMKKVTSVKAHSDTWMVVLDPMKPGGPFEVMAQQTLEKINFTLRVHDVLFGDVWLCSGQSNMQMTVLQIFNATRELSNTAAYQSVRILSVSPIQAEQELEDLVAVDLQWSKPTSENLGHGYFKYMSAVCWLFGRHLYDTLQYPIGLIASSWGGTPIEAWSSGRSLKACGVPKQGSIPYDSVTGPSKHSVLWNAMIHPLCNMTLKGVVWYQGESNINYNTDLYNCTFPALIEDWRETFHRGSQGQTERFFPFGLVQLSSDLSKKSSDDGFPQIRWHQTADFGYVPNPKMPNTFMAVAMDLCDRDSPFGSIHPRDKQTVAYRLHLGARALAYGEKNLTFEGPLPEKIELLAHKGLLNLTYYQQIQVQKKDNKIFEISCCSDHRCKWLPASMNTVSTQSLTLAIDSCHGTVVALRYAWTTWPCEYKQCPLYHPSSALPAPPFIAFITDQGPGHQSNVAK
rCAG binder conf: r(CAG) RNA repeat binding, confirmation. shares compounds with rCAG RNA binder. TO-PRO-1 dye displacement fluorescence. inhibition, % at 3 µM. actives 70% (n = 4,300). AID 652065;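 active = inhibition above a per-plate cutoff, the mean inhibition of sample wells plus 3 SD, cut at about 35% in these data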;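 also: loss of TO-PRO-1 fluorescence as compound displaces dye from 1x1 AA loop RNA; 0% = DMSO only wells and 100% = 100 µM mitoxantrone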
DNA CAG counter: counter-screen for rCAG RNA binders: DNA CAG dye complex inhibitors. inhibition, % at 3 µM. d(CAG) DNA oligo TO-PRO-1 dye displacement, fluorescence. shares compounds with rCAG RNA binder. actives 94% (n = 4,300);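 active = inhibition above its plate's cutoff, the mean test-well inhibition plus 3 SD, cut at about 4.8% in these data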;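 also: 0% = DNA dye mix with DMSO and 100% = 100 µM mitoxantrone; hits displace the dye from DNA and so lower well fluorescence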
dCAG dye DR: DNA CAG dye complex inhibition, dose response counter-screen; actives 20% (n = 250); DNA CAG/GTC duplex TO-PRO-1 dye displacement fluorescence; shares compounds with rCAG RNA binder; AID 686960; IC50, µM; in the data active = IC50 below about 10 µM
An asterisk follows results filed as active; i = inactive; · = not tested or not shown. Sampled rows, rich in hits. Any-hit rate of the full collection: about 2.5%.

SMILES	TCR CD3 inh	ABHD4 inh	rCAG RNA binder	HTRA1 inh	SIAE inh	rCAG binder conf	DNA CAG counter	others
O=C(CSc1ncccn1)Nc1ccc(S(=O)(=O)N2CCCCC2)cc1	2	-7	2	-1	-10	·	·
Cc1ccccc1S(=O)(=O)NC(=O)C1(C)CCN1C(=O)CC(c1ccccc1)c1ccccc1 (stereo unspecified)	1	4	47*	·	-2	33	7.0*
NS(=O)(=O)c1ccc(NC(=O)COC(=O)c2cn(-c3ccccc3)nc2-c2ccc(F)cc2)cc1	-12	-28	16	-21	-45	·	·
O=C1CC(c2ccccc2)=NN1c1nc(-c2ccccc2)cs1	5	23	65*	-6	-2	31	15*
O=C(O)c1c2c(nc3ccc(S(=O)(=O)N4CCC(C(=O)NC5CCCCCC5)CC4)cc13)CCCC2	-2	24	36*	5	0	41*	13*
Cc1cc(C(=O)NNC(=S)NCc2ccco2)n(C)n1	7	0	-1	1	2	·	·
O=C(CCN1C(=O)/C(=C/c2ccco2)SC1=S)Nc1ccc(C(=O)O)c(O)c1	-2	-14	90*	-12	10	73*	33*	dCAG dye DR=5.3*
COc1cc(/C=C2/SC(=S)NC2=O)ccc1OS(=O)(=O)c1ccc(C)cc1	·	·	·	-191	·	·	·
Cc1cccc2sc(NC(=O)c3cccc(S(=O)(=O)N4CCc5ccccc54)c3)nc12	-1	0	3	0	1	·	·
O=C(NNS(=O)(=O)c1ccc(F)cc1)c1ccccc1	-2	6	3	7	-7	·	·
O=C1NC(=Nc2ccccc2Cl)S/C1=C\c1cc([N+](=O)[O-])ccc1O	-11	20	82*	-3	-1	69*	27*
CSc1cccc(NC(=O)Nc2nc3c(C)cccc3s2)c1	4	-7	52*	-19	-25	45*	34*
CC1(C)CC(=O)C2=C(C1)OC1=C(C(=O)CC(C)(C)C1)C2c1cc([N+](=O)[O-])cc([N+](=O)[O-])c1O	4	12	53*	-5	-5	64*	24*
CSc1nsc2nc(=O)c(/C=C3\C(C)=Nc4ccccc43)c(N)n12	-3	-39	42*	-18	-25	25	4.7*
CC(=O)NC(=S)Nc1ccc(-c2nc3ccc(C)cc3s2)cc1	4	0	4	-2	6	·	·
COCCNC(=O)C(c1ccncc1)N(C(=O)c1sc(C)nc1C)c1cccc(C)c1 (stereo unspecified)	4	6	-3	2	-2	·	·
COc1cc(NS(=O)(=O)c2ccc(NC(=O)/C(=C/c3ccccc3Cl)NC(=O)c3ccccc3)cc2)nc(OC)n1	5	-16	74*	-20	-9	79*	34*	dCAG dye DR=9.8*
COc1cc(NC(=O)Nc2ccc(Cl)c(Cl)c2)c(C(=O)O)cc1OC	1	10	70*	1	8	54*	15*
CCOC(=O)NC(=O)CSc1ccc(C)cc1C	1	1	-2	3	0	·	·
Cc1ccc(-n2ncc3c(NCCCN4CCOCC4)ncnc32)c(C)c1	2	8	0	2	2	·	·
CCOC(=O)C1CCN(C(=O)c2cccc(C(=O)N3CCC(C(=O)OCC)CC3)c2)CC1	12	-3	-5	7	-9	·	·
Cc1cc(OCC(=O)NC(Cc2ccc(Cl)cc2)C(=O)O)c2c(C)c(C)c(=O)oc2c1 (stereo unspecified)	0	-5	45*	-2	-8	42*	9.4*
COc1ccc(OC)c(/C=C2\Oc3cc(OCC(=O)N4CC(O)C[C@H]4C(=O)O)ccc3C2=O)c1 (stereo partly specified)	7	5	42*	-6	-53	33	5.9*
O=C(CN1c2ccccc2Sc2ccccc21)NNC(=S)Nc1ccc(Cl)cc1Cl	7	19	64*	15	1	60*	34*
COc1cccc(OCC(=O)NNC(=S)Nc2ccc(Cl)cc2Cl)c1	7	7	57*	-3	3	47*	15*

Screens (PubChem)
